From ChEMBL document CHEMBL1155723, “Cytotoxic pheophorbide-related compounds from Clerodendrum calamitosum and C. cyrtophyllum” (2001) come the findings set out here.

Values after ≈ are worked out from the molar mass of the structure shown. Active and inactive are the calls of the source. The calls are words filed in the database; no cut-off is given here. A value given as a limit tells only on which side of the number the result lay.

Assay [1] has as its system KB. Nature of the assay: Selectivity for human KB-CPT cells to human KB cells. Format: functional.
The test system of assay [2] is KB. Nature of the assay: Selectivity for human KB-VCR cells to human KB cells. Format: functional.
Assay [3] concerns KB. Nature of the assay: Selectivity for human KB-7d cells to human KB cells. Format: functional.
In assay [4] the test system is KB. The assay is described as follows: Cytotoxicity against human KB cells after 72 hrs by SRB assay. Format: functional. The conditions noted are these: read-out: ED50 (the source's name). In outline: (§1)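 Stock cultures kept in RPMI-1640 with 25 mM HEPES, 0.2% (w/v) NaHCO3, 10% (v/v) FBS and 100 µg/mL kanamycin at 37 °C, 5% CO2. Trypsinized cells seeded at 2500-10 000 per well and exposed 72 h at 37 °C to graded concentrations from DMSO stocks (final DMSO ≤2% v/v). Cells fixed with cold 50% TCA, stained with 0.4% SRB, A562 read. ED50 interpolated from dose-response, triplicate.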

In a further assay the test system is HCT-8. The assay is described as follows: Cytotoxicity against human HCT8 cells after 72 hrs by SRB assay. The assay is classed as functional. The conditions noted are these: HCT-8, 72 h, read-out: ED50 (the source's name). In outline:
as §1
(In general: In SRB staining, fixed cells bind dye roughly in proportion to their protein.)

Another assay deals with MCF7. Nature of the assay: Cytotoxicity against human MCF7 cells after 72 hrs by SRB assay. The assay is classed as functional. As to conditions: MCF7, 72 h, read-out: ED50 (the source's name). In outline: as §1
Assay [5] deals with HTC. Nature of the assay: Cytostatic activity against rat HTC cells at 66 ug/ml under direct photoirradiation. Format: functional, cell-based.
Another assay has as its system A549. The assay is described as follows: Cytotoxicity against human A549 cells after 72 hrs by SRB assay. The conditions noted are these: A549, 72 h, read-out: ED50 (the source's name). Format: functional. In outline: as §1
A further assay deals with 1A9. Nature of the assay: Cytotoxicity against human 1A9 cells after 72 hrs by SRB assay. Format: functional. The conditions noted are these: 1A9, 72 h, read-out: ED50 (the source's name). In outline:
as §1

Assay [6] is described as follows: Cytotoxicity against human CAKI cells after 72 hrs by SRB assay. The assay is classed as functional. As to conditions: read-out: ED50 (the source's name). In short, it runs like this: as §1
A further assay relates to SK-MEL. The assay is described as follows: Cytotoxicity against human SK-MEL cells after 72 hrs by SRB assay. The assay is classed as functional. The conditions noted are these: read-out: ED50 (the source's name). In outline:
as §1

In assay [7] the test system is HTC. Nature of the assay: Cytostatic activity against rat HTC cells at 33 ug/ml. Format: functional, cell-based.
For assay [8], the system named is HTC. Nature of the assay: Cytostatic activity against rat HTC cells at 33 ug/ml under direct photoirradiation. The assay is classed as functional, cell-based.
Assay [9] deals with HTC. Nature of the assay: Cytostatic activity against rat HTC cells at 66 ug/ml. The assay is classed as functional, cell-based.

With `COc1cc([C@@H]2c3cc4c(cc3[C@@H](O[C@@H]3O[C@@H]5CO[C@@H](C)O[C@H]5[C@H](O)[C@H]3O)[C@H]3COC(=O)[C@H]23)OCO4)cc(OC)c1O` [ETOPOSIDE], the “fold change (FC)” value in the assay with KB [1] amounted to 1; with KB [2], 153; with KB [3], 119.

On to `C=Cc1c(C)c2cc3nc(c(C(=O)C(=O)OC)c4[nH]c(cc5nc(cc1[nH]2)C(C)=C5CC)c(C)c4C(=O)OC)[C@@H](CCC(=O)OC)[C@@H]3C`, for which the EC50 with KB [4] was found to be 0.2 µg/mL (≈ 0.306 µM); in the assay with HCT-8, 0.79 µg/mL (≈ 1.21 µM); with MCF7 it was 0.73 µg/mL (≈ 1.12 µM); in the assay on A549 it was 0.49 µg/mL (≈ 0.751 µM); in the assay with 1A9, 0.2 µg/mL (≈ 0.306 µM); in [6], 0.55 µg/mL (≈ 0.843 µM). Further, in the assay with SK-MEL, the EC50 is 1.1 µg/mL (≈ 1.69 µM). For the same compound, the result with HTC [5] and in the assay with HTC [8] was Active. For the same compound, the result in the assay with HTC [7] and in the assay on HTC [9] was inactive.

With `C=Cc1c(C)c2cc3nc(c4c5[nH]c(cc6nc(cc1[nH]2)C(C)=C6CC)c(C)c5C(=O)[C@@H]4C(=O)OC)[C@@H](CCC(=O)OC)[C@@H]3C` [METHYL PHEOPHORBIDE A], the EC50 in the assay on KB [4] was 0.23 µg/mL (≈ 0.379 µM); in the assay with HCT-8, 1 µg/mL (≈ 1.65 µM); in the assay with MCF7, 0.95 µg/mL (≈ 1.57 µM); with A549, 0.83 µg/mL (≈ 1.37 µM); with 1A9, 0.26 µg/mL (≈ 0.429 µM); in assay [6], 0.62 µg/mL (≈ 1.02 µM). In addition, in the assay with SK-MEL, the EC50 came to 1.2 µg/mL (≈ 1.98 µM). The outcome in the assay with HTC [5] and in the assay with HTC [8] was Active. For the same compound, the result in the assay on HTC [7] and with HTC [9] was inactive.

For `C=Cc1c(C)c2cc3nc(c4c5[nH]c(cc6nc(cc1[nH]2)C(C=O)=C6CC)c(C)c5C(=O)[C@@H]4C(=O)OC)[C@@H](CCC(=O)OC/C=C(\C)CCCC(C)CCCC(C)CCCC(C)C)[C@@H]3C` (stereo not given in full), the outcome in the assay with HTC [8] was Active.

`C=Cc1c(C)c2cc3nc(c4c5[nH]c(cc6nc(cc1[nH]2)C(C)=C6CC)c(C)c5C(=O)[C@]4(O)C(=O)OC)[C@@H](CCC(=O)O)[C@@H]3C`: the EC50 was 1.3 µg/mL (≈ 2.14 µM) in the assay on KB [4]; above 4 µg/mL in the assay with HCT-8; above 4 µg/mL in the assay with MCF7; above 4 µg/mL in the assay with A549; 1.2 µg/mL (≈ 1.97 µM) in the assay with 1A9; 3 µg/mL (≈ 4.93 µM) in assay [6]. For the same compound, the EC50 in the assay on SK-MEL was found to be 4 µg/mL (≈ 6.57 µM). The result with HTC [5] and in the assay on HTC [8] was Active. Further, the result with HTC [7] and in the assay with HTC [9] was inactive.

Turning to `C=Cc1c(C)c2cc3nc(c4c5[nH]c(cc6nc(cc1[nH]2)C(C)=C6CC)c(C)c5C(=O)[C@]4(O)C(=O)OC)[C@@H](CCC(=O)OC/C=C(\C)CCCC(C)CCCC(C)CCCC(C)C)[C@@H]3C` (stereo not given in full), the EC50 stood at 12 µg/mL (≈ 13.5 µM) in the assay with KB [4]; 14 µg/mL (≈ 15.8 µM) with HCT-8; 8.8 µg/mL (≈ 9.92 µM) in the assay with MCF7; 15 µg/mL (≈ 16.9 µM) in the assay with A549; 22 µg/mL (≈ 24.8 µM) with 1A9; 19 µg/mL (≈ 21.4 µM) in assay [6]. In addition, the EC50 in the assay with SK-MEL amounted to 14 µg/mL (≈ 15.8 µM).

Turning to `C=Cc1c(C)c2cc3nc(c(C(=O)C(=O)OC)c4[nH]c(cc5nc(cc1[nH]2)C(C)=C5CC)c(C)c4C(=O)OC)[C@@H](CCC(=O)O)[C@@H]3C` [PURPURIN 7 DIMETHYL ESTER], the EC50 with KB [4] is 0.7 µg/mL (≈ 1.1 µM); in the assay on HCT-8 it was 1.6 µg/mL (≈ 2.51 µM); in the assay on MCF7, 1.6 µg/mL (≈ 2.51 µM); in the assay with A549, 1.8 µg/mL (≈ 2.82 µM); in the assay on 1A9, 0.64 µg/mL (≈ 1 µM); in assay [6], 1.3 µg/mL (≈ 2.04 µM). Also, the EC50 in the assay with SK-MEL amounted to 1.1 µg/mL (≈ 1.72 µM). The “fold change (FC)” value in the assay with KB [1] is listed as 1; in the assay with KB [2], 0.5; in the assay with KB [3], 0.7. Further, the outcome in the assay with HTC [5] and with HTC [8] was Active. Further, the result in the assay with HTC [7] and in the assay with HTC [9] was inactive.

On to `C=Cc1c(C)c2cc3nc(c4c5[nH]c(cc6nc(cc1[nH]2)C(C)=C6CC)c(C)c5C(=O)[C@@H]4C(=O)OC)[C@@H](CCC(=O)O)[C@@H]3C` [PHEOPHORBIDE A], for which the EC50 with KB [4] stood at 0.46 µg/mL (≈ 0.776 µM); in the assay with HCT-8, 1.5 µg/mL (≈ 2.53 µM); in the assay on MCF7 it was 1.6 µg/mL (≈ 2.7 µM); with A549, 1.5 µg/mL (≈ 2.53 µM); in the assay on 1A9, 0.48 µg/mL (≈ 0.81 µM); in [6], 0.88 µg/mL (≈ 1.48 µM). Further, the EC50 in the assay on SK-MEL was determined as 0.91 µg/mL (≈ 1.54 µM). Further, the results for the “fold change (FC)” value in the assay with KB [1], in the assay with KB [2] and in the assay with KB [3] were 1.1, 0.6 and 1, respectively. For the same compound, the outcome in the assay on HTC [5] and with HTC [8] was Active. Also, the outcome in the assay on HTC [7] and in the assay with HTC [9] was inactive.

Take `C=Cc1c(C)c2cc3nc(c4c5[nH]c(cc6nc(cc1[nH]2)C(C)=C6CC)c(C)c5C(=O)[C@]4(O)C(=O)OC)[C@@H](CCC(=O)OC)[C@@H]3C`: the EC50 in the assay on KB [4] stood at 0.3 µg/mL (≈ 0.482 µM); in the assay on HCT-8, 0.4 µg/mL (≈ 0.642 µM); in the assay on MCF7 it was 0.45 µg/mL (≈ 0.723 µM); with A549, 0.47 µg/mL (≈ 0.755 µM); with 1A9, 0.27 µg/mL (≈ 0.434 µM); in assay [6] it was 1.9 µg/mL (≈ 3.05 µM). For the same compound, in the assay with SK-MEL, the EC50 stood at 0.84 µg/mL (≈ 1.35 µM). Moreover, the “fold change (FC)” value is 1.1 in the assay on KB [1], above 57 in the assay on KB [2] and 0.8 in the assay on KB [3]. Further, the outcome in the assay on HTC [5] and in the assay on HTC [8] was Active. The result with HTC [7] and with HTC [9] was inactive.

Regarding `CC(=O)O[C@H]1C(=O)[C@@]2(C)[C@H]([C@H](OC(=O)c3ccccc3)[C@]3(O)C[C@H](OC(=O)[C@H](O)[C@@H](NC(=O)c4ccccc4)c4ccccc4)C(C)=C1C3(C)C)[C@]1(OC(C)=O)CO[C@@H]1C[C@@H]2O` [PACLITAXEL], the entries for the “fold change (FC)” value with KB [1], in the assay on KB [2] and with KB [3] were 1, 15 and 1, respectively.

On to `C=Cc1c(C)c2cc3nc(c4c5[nH]c(cc6nc(cc1[nH]2)C(C)=C6CC)c(C)c5C(=O)[C@]4(O)C(=O)OC)[C@@H](CCC(=O)OC/C=C(\C)CCCC(C)CCCC(C)CC(O)CC(C)C)[C@@H]3C` (mixture of isomers), for which the result in the assay on HTC [8] was Active.
